Among the data in ChEMBL document CHEMBL3860048 (J Med Chem, 2016) are EC50, inhibition and solubility values, retold here.

The structures appear in SMILES notation. Active and inactive are the calls of the source. The rule behind the calls is not given here. Where a SMILES comes first, the peptide text is derived from it. [ ]: non-standard residue; d: D form. Phe(3-F) = N[C@@H](Cc1cccc(F)c1)C(=O)O; Arg(Me) = CNC(=N)NCCC[C@H](N)C(=O)O; Hyp = O=C(O)[C@@H]1C[C@@H](O)CN1; Aze = O=C(O)[C@@H]1CCN1; Aib = CC(C)(N)C(=O)O; azaGly = NNC(=O)O

Data set [1] addresses KiSS-1 receptor (Homo sapiens, UniProt Q969F8). Put plainly: Agonist activity at human KISS1R expressed in CHO/dhfr cells assessed as increase in intracellular Ca2+ levels measured for 180 secs by Fluo 3-AM dye based FLIPR assay. Format: functional, cell-based. A digest of the protocol:
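CHO cells expressing human KISS1R; FLIPR recording of ligand-induced [Ca2+]i rise over time. Maximum response taken and expressed as percent of the response to a maximal concentration of metastin(45-54). EC50 = concentration giving half-maximal mobilization, from nonlinear regression of smoothed data. Reported as ratio to the metastin(45-54) EC50.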

Data set [2] has as its target KiSS-1 receptor (Rattus norvegicus, UniProt Q924U1). The experiment in a line: Agonist activity at rat KISS1R expressed in CHO/dhfr cells assessed as increase in intracellular Ca2+ levels measured for 180 secs by Fluo 3-AM dye based FLIPR assay. Format: functional, cell-based.
Data set [3] deals with Rattus norvegicus. Put plainly: Inhibition of testosterone levels in CD(SD) rat assessed as plasma testosterone level <0.04 ng/ml at 0.01 nmol/hr, sc administered continuously for 6 days through alzet osmotic pump measured after 6 days by radio-immunoassay. Format: functional, organism-based.
For data set [4], the system named is Rattus norvegicus. Put plainly: Inhibition of testosterone levels in CD(SD) rat assessed as plasma testosterone level <0.04 ng/ml at 0.1 nmol/hr, sc administered continuously for 6 days through alzet osmotic pump measured after 6 days by radio-immunoassay. Format: functional, organism-based.
Data set [5] can be described thus: Solubility of the compound in water at 20 mg/ml. Format: physicochemical. Particulars: buffer.
Data set [6] relates to Rattus norvegicus. Put plainly: Inhibition of testosterone levels in CD(SD) rat assessed as plasma testosterone level <0.04 ng/ml at 0.03 nmol/hr, sc administered continuously for 6 days through alzet osmotic pump measured after 6 days by radio-immunoassay. Format: functional, organism-based.

Chain of KiSS-1 receptor (Homo sapiens, UniProt Q969F8) (Q969F8 whole entry): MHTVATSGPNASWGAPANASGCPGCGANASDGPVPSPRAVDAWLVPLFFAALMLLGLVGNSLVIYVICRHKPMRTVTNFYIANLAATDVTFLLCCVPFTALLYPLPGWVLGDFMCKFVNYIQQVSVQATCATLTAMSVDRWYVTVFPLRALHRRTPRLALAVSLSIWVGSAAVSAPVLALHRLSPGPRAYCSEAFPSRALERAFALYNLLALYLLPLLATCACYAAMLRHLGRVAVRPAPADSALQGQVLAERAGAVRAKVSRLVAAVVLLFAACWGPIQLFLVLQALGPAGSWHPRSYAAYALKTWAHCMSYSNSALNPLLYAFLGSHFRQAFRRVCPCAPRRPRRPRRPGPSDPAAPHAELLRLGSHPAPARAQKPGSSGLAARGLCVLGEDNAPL
Chain of KiSS-1 receptor (Rattus norvegicus, UniProt Q924U1) (Q924U1 whole entry): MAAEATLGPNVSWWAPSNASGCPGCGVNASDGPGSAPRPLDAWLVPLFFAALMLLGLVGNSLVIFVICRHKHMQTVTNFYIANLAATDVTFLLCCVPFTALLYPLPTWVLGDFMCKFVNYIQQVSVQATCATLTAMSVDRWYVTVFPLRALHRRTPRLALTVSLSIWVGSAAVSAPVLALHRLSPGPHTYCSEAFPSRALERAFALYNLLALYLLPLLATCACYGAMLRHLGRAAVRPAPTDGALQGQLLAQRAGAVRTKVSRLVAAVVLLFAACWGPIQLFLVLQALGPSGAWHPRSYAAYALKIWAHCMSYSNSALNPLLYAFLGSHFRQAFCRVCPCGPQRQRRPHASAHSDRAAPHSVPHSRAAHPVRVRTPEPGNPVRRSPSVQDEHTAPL

Turning to `CNC(=N)NCCC[C@H](NC(=O)[C@H](CC(C)C)NC(=O)NNC(=O)[C@H](Cc1ccccc1)NC(=O)[C@@H](NC(=O)[C@H](CC(N)=O)NC(=O)[C@@H]1CCCN1C(=O)[C@@H](Cc1ccc(O)cc1)NC(C)=O)[C@@H](C)O)C(=O)N[C@@H](Cc1c[nH]c2ccccc12)C(N)=O`, the EC50 at KiSS-1 receptor [1] is 0.48 nM; on KiSS-1 receptor [2], 9.3 nM. The inhibition result in the data set with Rattus norvegicus [3] is “Active”.

In the case of `CNC(=N)NCCC[C@H](NC(=O)[C@H](CC(C)C)NC(=O)NNC(=O)[C@H](Cc1ccccc1)NC(=O)[C@@H](NC(=O)[C@H](CC(N)=O)NC(=O)[C@@H](CCCCN)NC(=O)[C@@H](Cc1ccc(O)cc1)NC(C)=O)[C@@H](C)O)C(=O)N[C@@H](Cc1c[nH]c2ccccc12)C(N)=O`, the inhibition entry with Rattus norvegicus [4] was “Active”. The EC50 on KiSS-1 receptor [1] amounted to 3.6 nM; at KiSS-1 receptor [2] it was 18 nM.

Regarding `CNC(=N)NCCC[C@H](NC(=O)[C@H](CC(C)C)NC(=O)NNC(=O)[C@H](Cc1ccccc1)NC(=O)[C@@H](NC(=O)[C@H](CC(N)=O)NC(=O)[C@H](Cc1c[nH]c2ccccc12)NC(=O)[C@@H](Cc1ccc(O)cc1)NC(C)=O)[C@@H](C)O)C(=O)N[C@@H](Cc1c[nH]c2ccccc12)C(N)=O`, the EC50 on KiSS-1 receptor [1] stood at 0.61 nM; at KiSS-1 receptor [2], 4.8 nM. For the same molecule, the solubility result in data set [5] is listed as “Insoluble”. Besides, in the data set with Rattus norvegicus [3], the inhibition entry was “Active”.

Consider `CNC(=N)NCCC[C@H](NC(=O)[C@H](CC(C)C)NC(=O)NNC(=O)[C@H](Cc1ccccc1)NC(=O)[C@@H](NC(=O)[C@H](CC(N)=O)NC(=O)CNC(=O)[C@@H](Cc1ccc(O)cc1)NC(C)=O)[C@@H](C)O)C(=O)N[C@@H](Cc1c[nH]c2ccccc12)C(N)=O` (Ac-[dY]GNTF[azaGly]L[Arg(Me)]W-NH2), for which the inhibition result in the data set on Rattus norvegicus [6] is “Active”. Moreover, the EC50 at KiSS-1 receptor [1] is 5.2 nM; at KiSS-1 receptor [2], 46 nM. For the same molecule, in data set [5], the solubility result is given as “Soluble”.

Consider `CNC(=N)NCCC[C@H](NC(=O)[C@H](CC(C)C)NC(=O)NNC(=O)[C@H](Cc1cccc(F)c1)NC(=O)[C@@H](NC(=O)[C@H](CC(N)=O)NC(=O)[C@H](CCCCN)NC(=O)[C@@H](Cc1ccc(O)cc1)NC(C)=O)[C@@H](C)O)C(=O)N[C@@H](Cc1c[nH]c2ccccc12)C(N)=O` (Ac-[dY]KNT[Phe(3-F)][azaGly]L[Arg(Me)]W-NH2), for which the EC50 was determined as 0.43 nM on KiSS-1 receptor [1] and 7.1 nM on KiSS-1 receptor [2]. The solubility entry in data set [5] is “Soluble”.

For `CNC(=N)NCCC[C@H](NC(=O)[C@H](CC(C)C)NC(=O)NNC(=O)[C@H](Cc1ccccc1)NC(=O)[C@@H](NC(=O)[C@H](CC(N)=O)NC(=O)C(C)(C)NC(=O)[C@@H](Cc1ccc(O)cc1)NC(C)=O)[C@@H](C)O)C(=O)N[C@@H](Cc1c[nH]c2ccccc12)C(N)=O` (Ac-[dY][Aib]NTF[azaGly]L[Arg(Me)]W-NH2), the inhibition entry with Rattus norvegicus [6] was “Active”. For the same molecule, the EC50 at KiSS-1 receptor [1] came out at 2.4 nM; on KiSS-1 receptor [2] it was 17 nM. For the same molecule, the solubility result in data set [5] was “Soluble”.

Regarding `CNC(=N)NCCC[C@H](NC(=O)[C@H](CC(C)C)NC(=O)NNC(=O)[C@H](Cc1ccccc1)NC(=O)[C@@H](NC(=O)[C@H](CC(N)=O)NC(=O)[C@@H]1CCN1C(=O)[C@@H](Cc1ccc(O)cc1)NC(C)=O)[C@@H](C)O)C(=O)N[C@@H](Cc1c[nH]c2ccccc12)C(N)=O` (Ac-[dY][Aze]NTF[azaGly]L[Arg(Me)]W-NH2), the inhibition result in the data set on Rattus norvegicus [6] was “Active”. For the same molecule, the EC50 is 1.9 nM on KiSS-1 receptor [1] and 16 nM at KiSS-1 receptor [2].

As for `CNC(=N)NCCC[C@H](NC(=O)[C@H](CC(C)C)NC(=O)NNC(=O)[C@H](Cc1cccc(F)c1)NC(=O)[C@@H](NC(=O)[C@H](CC(N)=O)NC(=O)[C@@H]1C[C@@H](O)CN1C(=O)[C@@H](Cc1ccc(O)cc1)NC(C)=O)[C@@H](C)O)C(=O)N[C@@H](Cc1c[nH]c2ccccc12)C(N)=O` (Ac-[dY][Hyp]NT[Phe(3-F)][azaGly]L[Arg(Me)]W-NH2), the EC50 on KiSS-1 receptor [1] is 0.75 nM; on KiSS-1 receptor [2], 8.5 nM. In the data set on Rattus norvegicus [3], the inhibition entry is “Active”.

As a reminder, the EC50 is the concentration at which the effect is half-maximal.
